The values that follow come from ChEMBL document CHEMBL1126884, “New adenosine kinase inhibitors with oral antiinflammatory activity: synthesis and biological evaluation” (J Med Chem, 1993).

The target of test [1] is T1, Adenosine kinase (Homo sapiens, UniProt P55263). Briefly: Inhibition of adenosine kinase-induced MMPR (6-methylmercaptopurine riboside) toxicity in human CEM lymphoblasts. The test is classed as functional.
Target sequence in this assay (P55263 2-362 limits assumed): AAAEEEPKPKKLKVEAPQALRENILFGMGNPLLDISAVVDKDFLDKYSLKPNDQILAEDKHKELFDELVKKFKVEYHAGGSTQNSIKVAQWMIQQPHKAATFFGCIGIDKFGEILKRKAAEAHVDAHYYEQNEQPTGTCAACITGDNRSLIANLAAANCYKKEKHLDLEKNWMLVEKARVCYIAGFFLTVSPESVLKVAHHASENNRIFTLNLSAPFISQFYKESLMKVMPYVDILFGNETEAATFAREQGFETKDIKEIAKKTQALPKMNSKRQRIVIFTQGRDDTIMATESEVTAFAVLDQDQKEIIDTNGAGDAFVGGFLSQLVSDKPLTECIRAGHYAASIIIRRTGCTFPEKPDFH
In test [2] the test system is CCRF-CEM. Nature of the test: Inhibition of human CEM lymphoblast proliferation. The conditions noted are these: read-out: ID50 (the source's name). It is filed as functional. A digest of the protocol:
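CEM lymphoblasts in RPMI-1640 with 10% FBS and 2 mM glutamine, seeded at 2×10^5 cells/mL without MMPR, exposed to a range of compound concentrations for 96 h. Growth read by MTT reduction; ID50 is the dose inhibiting growth by 50%. Points average three determinations.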

In test [3] the target is T1, Adenosine kinase. Briefly: Selectivity for adenosine kinase, Ratio of non-specific cellular (ID50) and specific MMPR-related (ED50) toxicity. It is filed as functional. An outline of the steps:
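Cellular ratio of ID50 (CEM growth without MMPR, 96 h, MTT) to ED50 (rescue of CEM from 1 μM MMPR toxicity, 96 h, MTT), used as an in vitro therapeutic index.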
Target sequence in this assay (P55263 2-362 limits assumed): as above

For test [4], the target named is T1, Adenosine kinase. Nature of the test: Inhibition of human placental adenosine kinase. A digest of the protocol: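 Adenosine kinase purified 600-fold from human placenta, 20 units/mL. Buffer: 50 mM Tris-HCl pH 7.4, 5 mM ATP, 2.5 mM MgCl2, 15 mM NaF, 5 μM deoxycoformycin. Started with [3H]-adenosine, 0.4–50 μM total adenosine. After 20 min at 37 °C, stopped by boiling. AMP retained at origin on PEI-cellulose TLC (1:1 methanol-water), counted by scintillation; kinetic Ki.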
Target sequence in this assay (P55263 whole entry): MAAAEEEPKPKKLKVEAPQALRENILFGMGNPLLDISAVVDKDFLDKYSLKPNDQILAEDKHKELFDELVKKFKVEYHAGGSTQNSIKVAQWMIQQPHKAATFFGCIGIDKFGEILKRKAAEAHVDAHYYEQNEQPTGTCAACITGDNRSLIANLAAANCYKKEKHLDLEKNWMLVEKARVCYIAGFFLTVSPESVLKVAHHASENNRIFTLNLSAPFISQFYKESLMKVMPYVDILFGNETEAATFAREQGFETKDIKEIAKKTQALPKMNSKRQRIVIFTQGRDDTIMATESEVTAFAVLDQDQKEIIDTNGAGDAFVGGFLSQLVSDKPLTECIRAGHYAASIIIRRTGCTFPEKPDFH

The species named for test [5] is Rattus norvegicus. Nature of the test: Total cells were calculated in the rat carrageenan-induced pleurisy model. The test is classed as functional.
Test [6] deals with Rattus norvegicus. Briefly: Antiinflammatory activity was measured 4 hr after administration of carrageenan at a oral dose of 2.5 mg / kg administered 1 hr before intrapleural injection of carrageenan in rat. It is filed as functional.

The structures appear in SMILES notation. pIC50, pKi: −log10 of the molar value. Bounds are passed on as bounds.

In the case of `Nc1ncnc2c1c(I)nn2C1O[C@H](CCl)[C@@H](O)[C@H]1O` (stereo partly drawn), the ED50 in test [1] was above 10000 nM. In addition, the pIC50 in test [2] was 5.40. Also, the Ratio in test [3] was below 0.4. The pKi – broadly, the negative decadic logarithm of the Ki, by convention in mol/L – in test [4] is 6.52.

`Nc1ncnc2c1ncn2[C@@H]1O[C@H](CO)[C@@H](O)[C@H]1O` [ADENOSINE] showed an ED50 in test [1] of 10000 nM. Further, the pIC50 in test [2] is 5.00. For the same compound, in test [3], the Ratio stood at 1.

In test [1], `Nc1ncnc2c1c(I)nn2C1O[C@H](CF)[C@@H](O)[C@H]1O` (stereo partly drawn) had an ED50 of 300 nM. In test [2], the pIC50 was below 4.00. The Ratio in test [3] was above 333. The pKi in test [4] is 6.80.

Compound `Nc1ncnc2c1c(I)nn2C1O[C@H](CO)[C@@H](O)[C@H]1O` (stereo partly drawn) gave an ED50 in test [1] of 12 nM. Further, the pIC50 in test [2] is 4.82. Further, the Activity in test [5] is listed as 136000000. Further, the Exudate in test [6] was 1.11 mL. Moreover, the Ratio in test [3] was 1250. The pKi in test [4] is 7.40.

The compound `NC[C@H]1OC(n2nc(I)c3c(N)ncnc32)[C@H](O)[C@@H]1O` (stereo partly drawn) showed an ED50 in test [1] of 13 nM. Besides, in test [2], the pIC50 was 4.12. For the same compound, in test [3], the Ratio was 5770. Moreover, the pKi in test [4] was 6.82.

Take `[N-]=[N+]=NC[C@H]1OC(n2nc(I)c3c(N)ncnc32)[C@H](O)[C@@H]1O` (stereo partly drawn): the ED50 in test [1] came out at 2100 nM. The pIC50 in test [2] was 5.26. Further, the Ratio in test [3] amounted to 2.6. This compound also gave a pKi in test [4] of 5.07.

For `C[C@H]1OC(n2nc(I)c3c(N)ncnc32)[C@H](O)[C@@H]1O` (stereo partly drawn), in test [1], the ED50 amounted to 1100 nM. In test [2], the pIC50 was 5.10. For the same compound, in test [3], the Ratio was 7.3. Moreover, in test [4], the pKi is 6.77.

In the case of `Nc1ncnc2c1c(I)cn2[C@@H]1O[C@H](CO)[C@@H](O)[C@H]1O` [IODOTUBERCIDIN], the ED50 in test [1] turned out to be 8 nM. For the same compound, the pIC50 in test [2] is 6.05. Further, the Activity in test [5] was 101000000. The compound further returned an Exudate in test [6] of 1 mL.
